Values after ≈ are worked out from the molar mass of the structure shown. Active and inactive are the calls of the source. The rule behind the calls is not given here.
What was measured:
[1] = system: Staphylococcus epidermidis; experiment: Antibacterial activity against methicillin-resistant Staphylococcus epidermidis RP62A; type: functional
How it was run: (§1)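 Broth microdilution in TSB. Strains were grown 16 h, subcultured 6 h to log phase, then diluted to 10^6 CFU/mL by OD600. Compound came from a 5 mg/mL DMSO stock diluted in TSB and serially diluted, top final concentration 25 μg/mL. MIC was the lowest concentration giving complete growth inhibition. Done ≥3 times in duplicate.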

Klebsiella pneumoniae = experiment: Antibacterial activity against Klebsiella pneumoniae ATCC 13383 in presence of monovalent Na+ and K+; type: functional
How it was run: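 MIC by the standard broth dilution method, in medium made by dissolving TSB powder in 1× PBS (7.5 g per 250 mL), autoclaved, to supply Na+ and K+. Inoculum of log-phase bacteria at 10^6 CFU/mL. MIC = lowest concentration completely inhibiting growth.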

[2] = Selectivity ratio of HC50 for hemolytic activity against mouse RBC to MIC for methicillin-resistant Staphylococcus aureus; type: toxicity; conditions: mouse red blood cells (erythrocytes)
How it was run: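 Mouse RBCs were washed three times in PBS and diluted in 20 volumes of PBS. They were mixed with compound 2-fold serially diluted from 1 mg/mL in PBS, incubated 1 h at 37 °C, then centrifuged; supernatant read at A540. % hemolysis was calculated against PBS (0%) and 2% Triton (100%). Done ≥3 times in duplicate. HC50 was divided by the MRSA MIC.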

Staphylococcus aureus [3] = experiment: Bactericidal activity against methicillin-resistant Staphylococcus aureus ATCC 33591 at 24 to 48 microg/ml measured upto 60 mins by time kill assay; type: functional, organism-based; conditions: dose microg/ml 24-48, time min <=60
How it was run: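 Mid-log MRSA (overnight culture in TSB at 37 °C with shaking, then 6 h subculture) at 10^6 CFU/mL was exposed to 6, 12, 24 or 48 μg/mL at 37 °C for 10, 30, 60 and 120 min. Samples were diluted 10^2-fold, plated on TSB agar, incubated 20 h at 37 °C, and colonies counted. Untreated control; three repeats.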

Staphylococcus aureus [4] = experiment: Antibacterial activity against methicillin-resistant Staphylococcus aureus ATCC 33591; type: functional; how it was run: as §1
[5] = system: Staphylococcus epidermidis; experiment: Antibacterial activity against methicillin-resistant Staphylococcus epidermidis RP62A in presence of divalent Ca2+; type: functional
How it was run: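 MIC set up as in the standard TSB broth microdilution (log-phase inoculum at 10^6 CFU/mL, complete growth inhibition end point). The medium was TSB prepared in DI water with CaCl2 added to 2 mM.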

Escherichia coli [6] = experiment: Antibacterial activity against Escherichia coli ATCC 25922 in presence of divalent Ca2+; type: functional
How it was run: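 MIC by the standard TSB broth dilution method, in TSB made with DI water and supplemented with CaCl2 to 2 mM. Inoculum of log-phase bacteria at 10^6 CFU/mL. MIC = lowest concentration completely inhibiting growth.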

Cell membrane [7] = experiment: Induction of inner membrane permeabilization in Escherichia coli ATCC 25922 at 2 times MIC measured for 12 mins by propidium iodide staining based fluorescence microscopic analysis; type: functional, subcellular
How it was run: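 Mid-log bacteria pelleted at 1000g, washed three times in 5 mM HEPES/5 mM glucose, and resuspended to 10^6 CFU/mL. PI added (50 μL of a 10 μM solution to 150 μL of cells). Fluorescence (ex 535 nm, em 617 nm) read every 2 min for about 8 min, then compound added and reading continued for 12 min. Water added as the no-drug control. Three repeats.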

Escherichia coli [8] = experiment: Antibacterial activity against Escherichia coli ATCC 25922; type: functional
How it was run: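 Broth microdilution in TSB. Stocks at 5 mg/mL in DMSO diluted with TSB to 100 μg/mL, then serially diluted; highest test concentration 25 μg/mL. Bacteria grown 16 h, subcultured 6 h to log phase, adjusted to 10^6 CFU/mL by OD600. MIC = lowest concentration giving complete growth inhibition. At least three repeats, each in duplicate.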

Cell membrane [9] = experiment: Induction of cell membrane disruption in methicillin-resistant Staphylococcus aureus ATCC 33591 assessed as propidium iodide-positive cells at 2 times MIC after 2 hrs by fluorescence microscopic analysis; type: subcellular
How it was run: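 A 10^6 CFU/mL suspension was diluted 100-fold and treated at 2× MIC for 2 h. Cells were pelleted (4000g, 15 min, 4 °C), washed three times in PBS, then stained 15 min with PI (5 μg/mL) and DAPI (10 μg/mL). Imaged by oil-immersion fluorescence microscopy alongside an untreated control. Three repeats in duplicate.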

[10] = Selectivity ratio of IC50 for cytotoxicity against human HeLa cells to MIC for methicillin-resistant Staphylococcus aureus; type: toxicity, cell-based
How it was run: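 HeLa cells were seeded at 5×10^3/well and allowed to attach for 24 h (37 °C, 5% CO2). They were then exposed 24 h to a range of compound concentrations in growth medium. Viability was read by CCK-8 (1 h, absorbance 490 nm). Triplicate wells, three repeats. IC50 was divided by the MRSA MIC.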

HeLa = experiment: Cytotoxicity against human HeLa cells after 24 hrs by MTT assay; type: cell-based
How it was run: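 HeLa cells seeded at 5 × 10^3 cells/well, attached 24 h at 37 °C, 5% CO2, then exposed to a range of compound concentrations in growth medium for 24 h. Viability read with CCK-8 reagent, absorbance at 490 nm after 1 h. Triplicate wells, three repeats.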

Escherichia coli [11] = experiment: Bactericidal activity against Escherichia coli ATCC 25922 at 24 to 48 microg/ml measured after 30 mins by time kill assay; type: functional, organism-based; conditions: dose microg/ml 24-48, time 30.0 min
How it was run: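 Mid-log bacteria at 10^6 CFU/mL incubated with compound (12, 24, 48 μg/mL) at 37 °C for 10, 30, 60, 120 min; untreated control. Mixtures diluted 10^4-fold, plated on TSB agar, incubated 20 h at 37 °C, colonies counted and plotted against time. Three repeats.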

Escherichia coli [12] = experiment: Antibiofilm activity against Escherichia coli ATCC 25922 assessed as reduction in biofilm formation at 3 ug/ml measured after 2 days by crystal violet staining based assay; type: functional; conditions: ATCC 25922, 48 h, time 2 day
How it was run: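 Mid-log E. coli (overnight culture, then 6 h subculture at 37 °C) set up with compound in TSB as in the MIC assay and incubated 2 days. Wells washed with DI water, stained with 0.1% crystal violet for 15 min, washed, dried, and dye solubilized in 30% acetic acid for 15 min. OD595 normalized to untreated control. Ciprofloxacin as comparator. Triplicate, mean ± STDEV.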

Cell membrane [13] = experiment: Induction of cell membrane disruption in Escherichia coli ATCC 25922 at 2 times MIC after 2 hrs by transmission electron microscopic analysis; type: subcellular
How it was run: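 Bacteria at 10^6 CFU/mL treated with compound at 2 × MIC for 2 h at 37 °C; untreated controls included. Cells pelleted, washed three times in PBS, resuspended in deionized water, dropped onto grids, blotted, vacuum-dried at 50 °C for 30 s, and imaged by TEM.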

Cell membrane [14] = experiment: Induction of cell membrane disruption in Escherichia coli ATCC 25922 assessed as propidium iodide-positive cells at 2 times MIC after 2 hrs by fluorescence microscopic analysis; type: subcellular
How it was run: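 Bacteria from a 10^6 CFU/mL suspension diluted 100-fold and treated with compound at 2 × MIC for 2 h. Cells pelleted (4000g, 15 min, 4 °C), washed three times in PBS, and stained 15 min with PI (5 μg/mL) and DAPI (10 μg/mL). Imaged by oil-immersion fluorescence microscopy; untreated controls included. Three repeats in duplicate.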

## CCCCCCCCCC(=O)N[C@@H](CCCCN)CN1CC(=O)N(c2ccc(N3CN(C[C@H](CCCCN)NC(=O)CCCCCCCCC)CC3=O)cc2)C1
[1]
  MIC: 5 µg/mL (≈ 6.38 µM)
Klebsiella pneumoniae
  MIC: 7 µg/mL
[2]
  selectivity ratio: > 125
Staphylococcus aureus [3]
  Activity: Active
Staphylococcus aureus [4]
  MIC: 2 µg/mL (≈ 2.55 µM)
[5]
  MIC: 2 µg/mL
Escherichia coli [6]
  MIC: 7 µg/mL
Cell membrane [7]
  Activity: Active
Escherichia coli [8]
  MIC: 5 µg/mL (≈ 6.38 µM)
Cell membrane [9]
  Activity: Active
[10]
  selectivity ratio: > 38
HeLa
  IC50: 74.8 µg/mL (≈ 95.5 µM)
Escherichia coli [11]
  Activity: Active
Escherichia coli [12]
  inhibition at 3 µg/mL: > 50%
Cell membrane [13]
  Activity: Active
Cell membrane [14]
  Activity: Active

— ChEMBL document CHEMBL4699493, “Development of Bis-cyclic Imidazolidine-4-one Derivatives as Potent Antibacterial Agents” (J Med Chem, 2020)
